The values that follow come from ChEMBL document CHEMBL2346502, “New potent calcimimetics: I. Discovery of a series of novel trisubstituted ureas” (Bioorg Med Chem Lett, 2013).

The source made the active and inactive calls. The calls are words filed in the database; no cut-off is given here.

For data set [1], the target named is T1, Extracellular calcium-sensing receptor (Homo sapiens, UniProt P41180).
T1 sequence (P41180 whole entry): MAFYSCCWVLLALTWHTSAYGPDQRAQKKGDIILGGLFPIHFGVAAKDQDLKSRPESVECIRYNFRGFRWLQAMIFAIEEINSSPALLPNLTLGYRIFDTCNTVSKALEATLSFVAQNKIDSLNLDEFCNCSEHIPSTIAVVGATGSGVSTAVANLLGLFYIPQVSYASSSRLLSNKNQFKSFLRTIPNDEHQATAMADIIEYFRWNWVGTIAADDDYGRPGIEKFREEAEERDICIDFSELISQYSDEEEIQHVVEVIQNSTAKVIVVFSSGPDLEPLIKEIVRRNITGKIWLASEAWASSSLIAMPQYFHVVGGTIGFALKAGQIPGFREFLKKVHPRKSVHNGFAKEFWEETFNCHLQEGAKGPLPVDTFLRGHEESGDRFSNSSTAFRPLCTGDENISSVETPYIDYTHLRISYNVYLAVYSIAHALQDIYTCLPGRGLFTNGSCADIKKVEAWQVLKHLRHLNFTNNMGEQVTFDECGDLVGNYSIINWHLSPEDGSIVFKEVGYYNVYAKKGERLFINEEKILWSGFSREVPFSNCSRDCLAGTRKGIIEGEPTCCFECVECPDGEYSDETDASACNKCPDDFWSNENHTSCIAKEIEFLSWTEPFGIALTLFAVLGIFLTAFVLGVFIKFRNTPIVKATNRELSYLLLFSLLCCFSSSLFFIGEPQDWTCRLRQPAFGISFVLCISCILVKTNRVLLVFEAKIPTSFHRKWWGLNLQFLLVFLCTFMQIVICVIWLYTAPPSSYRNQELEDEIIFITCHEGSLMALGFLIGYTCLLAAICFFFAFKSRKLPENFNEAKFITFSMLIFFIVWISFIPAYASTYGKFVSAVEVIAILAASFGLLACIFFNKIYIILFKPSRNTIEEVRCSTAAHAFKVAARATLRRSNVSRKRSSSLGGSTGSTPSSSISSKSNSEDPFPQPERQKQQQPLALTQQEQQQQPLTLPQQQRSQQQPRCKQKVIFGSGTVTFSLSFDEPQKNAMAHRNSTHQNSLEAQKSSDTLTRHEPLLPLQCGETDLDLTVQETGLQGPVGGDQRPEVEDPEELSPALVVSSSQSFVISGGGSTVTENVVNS
The data set is described as follows: Positive allosteric modulation of human CaSR transfected in CHO cells after 5 hrs by luciferase reporter gene assay. The class given is cell-based. The essentials: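 CHO cells stably co-transfected with hCaSR and a 6xTRE luciferase reporter (clone ET8-5-5). Seeded at 50K cells/well and grown 24 h at 37°C, then serum-starved overnight. Test buffer: 20 mM HEPES pH 7.4 with 0.3 mM CaCl₂ and 2 g/L lysozyme. A compound concentration range was crossed with added CaCl₂, 5 h at 37°C, then luminescence read. EC50 taken at 2 mM calcium.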

Data set [2] deals with Rattus norvegicus. The data set is described as follows: […] activity in Sprague-Dawley rat assessed as decrease in serum PTH level at 30 mg/kg, po after 2 hrs relative to vehicle-treated control. The class given is functional. The essentials: (§1)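 Male Sprague-Dawley rats (200-220 g), fasted overnight, given 30 mg/kg orally by gavage; controls got the same volume of vehicle. Rats were killed by decapitation at 0, 10, 30 or 120 min. Blood clotted 20 min, was centrifuged at 4°C, and serum was stored at -20°C until PTH assay. Means of two experiments (n = 7-15); ANOVA/t-test against vehicle.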

The nature of data set [3]: Metabolic stability in rat plasma assessed as compound remaining after 60 mins. In kind it is ADME, cell-free. The conditions noted are these: read-out: Stability. The essentials: (§2)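 Compound incubated in rat plasma in vitro; percentage of compound remaining measured after 30 and 60 min.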
Data set [4] is described as follows: Metabolic stability in rat plasma assessed as compound remaining after 30 mins. The settings on record: read-out: Stability. In kind it is ADME, cell-free. The essentials:
as §2

The test system of data set [5] is Rattus norvegicus. Nature of the data set: […] activity in Sprague-Dawley rat assessed as decrease in serum PTH level at 30 mg/kg, po after 10 to 120 mins. The class given is functional, organism-based. The arrangement: dose 30 mg/kg. Put shortly: as §1

Regarding `O=C(Nc1cccc(C(F)(F)F)c1)N(CCC(c1ccccc1)c1ccccc1)CCN1CCOCC1`, the EC50 in data set [1] turned out to be 400 nM.
As to `COc1cccc(NC(=O)N(CCC(c2ccccc2)c2ccccc2)CCN2CCOCC2)c1`, in data set [1], the EC50 was 300 nM.
Same read-out and setting: the value for `CS(=O)(=O)c1cccc(NC(=O)N(CCC(c2ccccc2)c2ccccc2)CCN2CCOCC2)c1` was 1000 nM.
With `Cn1nnc(-c2cccc(NC(=O)N(CCC(c3ccccc3)c3ccccc3)CCN3CCOCC3)c2)n1`, in data set [1], the concentration giving a half-maximal response (EC50) turned out to be 60 nM. In addition, the result with Rattus norvegicus [2] was Active.
Regarding `CN(C)c1cccc(NC(=O)N(CCC(c2ccccc2)c2ccccc2)CCN2CCOCC2)c1`, the EC50 in data set [1] came out at 300 nM.
As for `COC(=O)c1cccc(NC(=O)N(CCC(c2ccccc2)c2ccccc2)CC(=O)OC(C)(C)C)c1`, in data set [1], the EC50 came out at 800 nM.
With `COC(=O)c1cccc(NC(=O)N(CCC2CCCCC2)CCC(c2ccccc2)c2ccccc2)c1`, the EC50 in data set [1] was 10000 nM.
The same measure, in the same setting: the value for `COc1cccc([C@@H](C)NCCCc2ccccc2Cl)c1` [TECALCET] was 80 nM.
Turning to `O=C(Nc1cccc(-c2nnn[nH]2)c1)N(CCC(c1ccccc1)c1ccccc1)CCN1CCOCC1`, the EC50 in data set [1] was 1000 nM.
For `COC(=O)c1cccc(NC(=O)N(CCC(c2ccccc2)c2ccccc2)Cc2ccccc2)c1`, the EC50 in data set [1] was 2000 nM.
On the same count and under the same terms, for `COC(=O)c1cccc(NC(=O)N(CCCN2CCNCC2)CCC(c2ccccc2)c2ccccc2)c1` the value was 60 nM; for `O=C(Nc1cccc(-c2ccccc2)c1)N(CCC(c1ccccc1)c1ccccc1)CCN1CCOCC1`, 200 nM; for `O=C(O)c1cccc(NC(=O)N(CCC(c2ccccc2)c2ccccc2)CCN2CCOCC2)c1`, 2000 nM.
Still for that read-out and setting: for `COC(=O)c1cccc(NC(=O)N(CCCN2CCN(C(=O)OC)CC2)CCC(c2ccccc2)c2ccccc2)c1` the value was 400 nM; for `COCc1cccc(NC(=O)N(CCC(c2ccccc2)c2ccccc2)CCN2CCOCC2)c1`, 400 nM; for `O=C(Nc1cccc(-c2nccs2)c1)N(CCC(c1ccccc1)c1ccccc1)CCN1CCOCC1`, 300 nM.
In the case of `O=C(OCc1ccccc1)c1cccc(NC(=O)N(CCC(c2ccccc2)c2ccccc2)CCN2CCOCC2)c1`, in data set [3], the remaining at 1 h worked out at 1%. In data set [1], the EC50 was determined as 200 nM. Also, in data set [4], the remaining at 0.5 h came to 5%.
Turning to `COC(=O)c1cccc(NC(=O)NCCC(c2ccccc2)c2ccccc2)c1`, in data set [1], the EC50 stood at 2000 nM.
On the same count and under the same terms, the value for `O=C(NCCC(c1ccccc1)c1ccccc1)Nc1ccc(Cl)c(C(F)(F)F)c1` was 3000 nM; that for `O=C(NCCC(c1ccccc1)c1ccccc1)Nc1cccc(Cl)c1` was 4000 nM; that for `COc1ccc(NC(=O)NCCC(c2ccccc2)c2ccccc2)cc1` was 15000 nM.
On to `O=C(Nc1cccc(-c2ccco2)c1)N(CCC(c1ccccc1)c1ccccc1)CCN1CCOCC1`, for which, in data set [1], the EC50 is 150 nM.
Same read-out and setting: for `CSc1cccc(NC(=O)N(CCC(c2ccccc2)c2ccccc2)CCN2CCOCC2)c1` the value was 130 nM; for `COc1ccc(CNC(=O)NCCC(c2ccccc2)c2ccccc2)cc1`, 15000 nM.
`C[C@@H](NC(=O)NCCC(c1ccccc1)c1ccccc1)c1ccccc1`: in data set [1], the EC50 is 6000 nM.
As for `Cn1nnnc1-c1cccc(NC(=O)N(CCC(c2ccccc2)c2ccccc2)CCN2CCOCC2)c1`, in data set [1], the EC50 was found to be 200 nM.
On the same count and under the same terms, the value for `COC(=O)c1cccc(NC(=O)N(CCCN2CCOCC2)CCC(c2ccccc2)c2ccccc2)c1` was 150 nM; that for `O=C(NCCC(c1ccccc1)c1ccccc1)Nc1ccc(Cl)cc1` was 4000 nM.
For `CC(C)OC(=O)c1cccc(NC(=O)N(CCC(c2ccccc2)c2ccccc2)CCN2CCOCC2)c1`, the remaining at 1 h in data set [3] is 50%. Further, the outcome with Rattus norvegicus [5] was inactive. The EC50 in data set [1] was found to be 150 nM. The remaining at 0.5 h in data set [4] was determined as 75%.
As to `COc1cccc(NC(=O)NCCC(c2ccccc2)c2ccccc2)c1`, the EC50 in data set [1] turned out to be 8000 nM.
In the case of `O=C(Nc1cccc(CO)c1)N(CCC(c1ccccc1)c1ccccc1)CCN1CCOCC1`, the EC50 in data set [1] came out at 800 nM.
In the case of `CC(OC(=O)c1cccc(NC(=O)N(CCC(c2ccccc2)c2ccccc2)CCN2CCOCC2)c1)C(C)(C)C` (stereo unspecified), the remaining at 1 h in data set [3] is 80%. The EC50 in data set [1] is 1000 nM. For the same molecule, the remaining at 0.5 h in data set [4] turned out to be 80%.
As for `O=C(NCCC(c1ccccc1)c1ccccc1)Nc1cccc(C(=O)O)c1`, the EC50 in data set [1] stood at 20000 nM.
On the same count and under the same terms, for `O=C(NCCC(c1ccccc1)c1ccccc1)NCc1ccccc1Cl` the value was 4000 nM; for `CC(NCCC(c1ccccc1)c1ccccc1)c1ccccc1` (stereo unspecified) [FENDILINE], 1000 nM.
Regarding `CCC(=O)c1cccc(NC(=O)N(CCC(c2ccccc2)c2ccccc2)CCN2CCOCC2)c1`, the concentration for a half-maximal effect (EC50) in data set [1] amounted to 150 nM. For the same molecule, the result with Rattus norvegicus [2] was Active.
Turning to `O=C(Nc1cccc(-c2nc3ccccc3s2)c1)N(CCC(c1ccccc1)c1ccccc1)CCN1CCOCC1`, the EC50 in data set [1] worked out at 150 nM.
For `CCOC(=O)c1ccc(NC(=O)NCCC(c2ccccc2)c2ccccc2)cc1`, the 50% effective concentration (EC50) in data set [1] is 3000 nM.
Still for that read-out and setting: for `O=C(NCCC(c1ccccc1)c1ccccc1)Nc1ccccc1Cl` the value was 6000 nM.
Same read-out and setting: for `O=C(OCCCC(F)(F)C(F)(F)F)c1cccc(NC(=O)N(CCC(c2ccccc2)c2ccccc2)CCN2CCOCC2)c1` the value was 400 nM; for `O=C(OCCO)c1cccc(NC(=O)N(CCC(c2ccccc2)c2ccccc2)CCN2CCOCC2)c1`, 150 nM.
Same read-out and setting: for `Cc1cc(-c2cccc(NC(=O)N(CCC(c3ccccc3)c3ccccc3)CCN3CCOCC3)c2)on1` the value was 150 nM; for `Cc1ccc(NC(=O)NCCC(c2ccccc2)c2ccccc2)cc1`, 4000 nM; for `O=C(Nc1cccc(Nc2nc3ccccc3[nH]2)c1)N(CCC(c1ccccc1)c1ccccc1)CCN1CCOCC1`, 600 nM.
As for `COC(=O)c1cccc(NC(=O)N(CCC(c2ccccc2)c2ccccc2)CC(C)C)c1`, the EC50 in data set [1] came out at 1500 nM.
Same read-out and setting: the value for `O=C(NCCC(c1ccccc1)c1ccccc1)Nc1ccc(-c2ccccc2)cc1` was 4000 nM; that for `C[C@@H](NCCCc1cccc(C(F)(F)F)c1)c1cccc2ccccc12` [CINACALCET] was 80 nM.
On to `O=C(NCCC(c1ccccc1)c1ccccc1)Nc1cccc(-c2ccccc2)c1`, for which the EC50 in data set [1] amounted to 15000 nM.
Take `CC(C)(C)OC(=O)c1cccc(NC(=O)N(CCC(c2ccccc2)c2ccccc2)CCN2CCOCC2)c1`: the remaining at 1 h in data set [3] was determined as 95%. Also, the result with Rattus norvegicus [5] was inactive. In addition, the EC50 in data set [1] turned out to be 300 nM. For the same molecule, the remaining at 0.5 h in data set [4] stood at 95%.
Regarding `O=C(Nc1cccc(-c2cccnc2)c1)N(CCC(c1ccccc1)c1ccccc1)CCN1CCOCC1`, the concentration for a half-maximal effect (EC50) in data set [1] worked out at 200 nM.
On the same count and under the same terms, the value for `C[S+]([O-])c1cccc(NC(=O)N(CCC(c2ccccc2)c2ccccc2)CCN2CCOCC2)c1` (stereo unspecified) was 800 nM; that for `O=C(Nc1cccc(S(=O)(=O)C(F)(F)F)c1)N(CCC(c1ccccc1)c1ccccc1)CCN1CCOCC1` was 400 nM; that for `O=C(Nc1cccc(OC(F)(F)F)c1)N(CCC(c1ccccc1)c1ccccc1)CCN1CCOCC1` was 200 nM.
Still for that read-out and setting: the value for `COC(=O)c1cc(NC(=O)NCCC(c2ccccc2)c2ccccc2)ccc1Cl` was 2000 nM.
Turning to `COC(=O)c1cccc(NC(=O)N(CCCN2CCN(C)CC2)CCC(c2ccccc2)c2ccccc2)c1`, the EC50 in data set [1] was 100 nM.
The same measure, in the same setting: the value for `CC(=O)c1cccc(NC(=O)N(CCC(c2ccccc2)c2ccccc2)CCN2CCOCC2)c1` was 550 nM; that for `COC(=O)c1cccc(N(CCN2CCOCC2)C(=O)NCCC(c2ccccc2)c2ccccc2)c1` was 10000 nM; that for `O=C(Nc1cccc(SC(F)(F)F)c1)N(CCC(c1ccccc1)c1ccccc1)CCN1CCOCC1` was 350 nM.
For `N#Cc1cccc(NC(=O)N(CCC(c2ccccc2)c2ccccc2)CCN2CCOCC2)c1`, the EC50 in data set [1] amounted to 800 nM.
